# Screens as filed in PubChem.
# NR2E3 ag-1: human photoreceptor-specific nuclear receptor agonism | Q9Y5X4 | CHO-S Gal4-NCOR/VP16-NR2E3 two-hybrid, luciferase | inhibition of corepressor binding, % at 3.98 µM | actives 0.35% (n = 360,000) | AID 602229;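 active = inhibition above the mean of all tested compounds plus 3 SD, cut at about 70% in these data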;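 note: 0% = DMSO with NR2E3 transfected cells and 100% = cells lacking NR2E3 construct; higher means lower luciferase signal from less NR2E3 corepressor binding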
# Target sequence (Q9Y5X4 whole entry, looked up, the tested form may be a part): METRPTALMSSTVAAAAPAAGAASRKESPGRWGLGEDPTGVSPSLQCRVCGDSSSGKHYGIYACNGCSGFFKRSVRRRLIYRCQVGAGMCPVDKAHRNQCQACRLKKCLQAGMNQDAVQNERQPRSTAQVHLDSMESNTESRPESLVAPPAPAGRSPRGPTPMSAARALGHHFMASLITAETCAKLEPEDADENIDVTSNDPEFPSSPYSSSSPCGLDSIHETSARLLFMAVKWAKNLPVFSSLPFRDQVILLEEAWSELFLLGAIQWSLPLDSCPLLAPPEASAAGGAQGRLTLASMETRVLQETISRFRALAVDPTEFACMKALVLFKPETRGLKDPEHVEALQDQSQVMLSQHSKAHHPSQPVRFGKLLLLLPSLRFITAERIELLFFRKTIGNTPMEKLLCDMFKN
# NR1D1 modulator: Rev-erb alpha (human) modulation; P20393; Rev-erbα–FITC-DNA binding, fluorescence polarization, 90 min; activity, % at 10 µM; actives 0.79% (n = 370,000); AID 1259318;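 active = activity above about 14%, limit read from the data; passing the limit was not always enough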;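 note: 0% = DMSO wells with 35 nM protein and 100% = DMSO wells with 750 nM protein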
# PG9 binder: small molecules binding HIV-1 gp120 antibody PG9. actives 0.43% (n = 360,000). TR-FRET gp120-PG9 antibody binding. inhibition, % at 6.7 µM; in the data active = inhibition above about 8.5%
# NR2E3 ag-2: agonists of human nuclear receptor NR2E3 | inhibition of corepressor binding, % at 4.78 µM | actives 0.12% (n = 320,000) | GST-NR2E3/biotin-RetCOR TR-FRET, 1536-well;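 active = percent inhibition above the cutoff of mean plus 3 SD of all tested compounds, set per screening campaign, cut at about 20% in these data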;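 note: 0% = DMSO wells and 100% = biotin wells as full block of FRET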
#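 Material – GST-tagged NR2E3 plus biotinylated RetCOR corepressor · Quantity – NR2E3 fusion 1.35 nM · Times – 5 h incubation at 4 °C · Medium – pH 7.5 Tris-based buffer · Technique – TR-FRET, Eu(K)-anti-GST donor, streptavidin-D2 acceptor, ex 340, em 617/671 nm · Benchmarks – high control biotin, low control 0.6% DMSO · Format – 1536-well plates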
# rCAG binder-1: binds r(CAG) RNA repeats; r(CAG) RNA repeat, TO-PRO-1 dye displacement fluorescence; inhibition, % at 3 µM; actives 1.3% (n = 370,000); AID 651821;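 active = inhibition above the plate cutoff, the mean of all test compounds on that plate plus 3 SD, cut at about 35% in these data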;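 note: 0% = DMSO alone and 100% = 100 µM mitoxantrone as full dye displacement; higher means more dye released from RNA so lower well fluorescence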
# rCAG binder conf: r(CAG) RNA repeat binding, confirmation; shares compounds with rCAG binder-1; TO-PRO-1 dye displacement fluorescence; inhibition, % at 3 µM; actives 70% (n = 4,300); AID 652065;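 active = inhibition above a per-plate cutoff, the mean inhibition of sample wells plus 3 SD, cut at about 35% in these data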;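 note: loss of TO-PRO-1 fluorescence as compound displaces dye from 1x1 AA loop RNA; 0% = DMSO only wells and 100% = 100 µM mitoxantrone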
# DNA CAG counter: counter-screen for rCAG RNA binders: DNA CAG dye complex inhibitors | shares compounds with rCAG binder-1 | d(CAG) DNA oligo TO-PRO-1 dye displacement, fluorescence | inhibition, % at 3 µM | actives 94% (n = 4,300) | AID 652068;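 active = inhibition above its plate's cutoff, the mean test-well inhibition plus 3 SD, cut at about 4.8% in these data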;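 note: 0% = DNA dye mix with DMSO and 100% = 100 µM mitoxantrone; hits displace the dye from DNA and so lower well fluorescence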
# dCAG dye DR: disrupts DNA CAG TO-PRO-1 complex in dose response. DNA CAG/GTC duplex TO-PRO-1 dye displacement fluorescence. IC50, µM. actives 20% (n = 250). shares compounds with rCAG binder-1; in the data active = IC50 below about 10 µM
# dCAG DNA bind: DNA CAG dye complex inhibition, late stage dose response; shares compounds with rCAG binder-1; d(CAG) DNA duplex TO-PRO-1 dye displacement, fluorescence; IC50, µM; actives 80% (n = 30)
# rCAG binder-2: molecules binding r(CAG) RNA repeats, late stage dose response; actives 100% (n = 30); shares compounds with rCAG binder-1; AID 720651; IC50, µM; r(CAG) RNA TO-PRO-1 dye displacement, fluorescence
# * marks the source's active call; other numbers are inactive results; i = inactive; / = no result given. Compounds with a hit are over-represented: about 2.6% of the library has one in this group of screens. Unless noted, the rule behind the calls is not given here.
SMILES,NR2E3 ag-1,NR1D1 modulator,PG9 binder,NR2E3 ag-2,rCAG binder-1,rCAG binder conf,DNA CAG counter,others
CCn1c(O)c(N=Nc2ccc(Cl)c(C(=O)O)c2)c2ccccc21,33,2,-3,-1,32,/,/,
O=C(Nc1ccc(C(=O)O)cc1)/C(=C\c1ccc2c(c1)OCO2)NC(=O)c1ccc(Br)cc1,-2,3,0,2,39*,27,8.0*,
COC(=O)C1=C(C)N(Cc2ccc(F)cc2)C(=S)NC1c1ccc(F)cc1 (stereo not given),/,2,1,/,3,/,/,
O=C(NCc1n[nH]c(=S)n1-c1ccc(Cl)c(Cl)c1)c1ccc(S(=O)(=O)N2CCCCC2)cc1,0,1,1,2,36*,30,11*,
COc1ccc2c(Cl)c(-c3nnc(SCC(N)=O)n3C)sc2c1,9,2,1,1,0,/,/,
CCCC(=O)OC[C@H]1CN(C2CCCC2)S(=O)(=O)c2c(F)cccc2O1,/,0,-4,/,0,/,/,
COc1ccc(OC)c(/C=C/C(=O)OCC(=O)Nc2nnc(-c3ccccc3)o2)c1,-25,2,2,7,45*,41*,15*,
CC[C@@H]1Cc2[nH][nH]c(=O)c2[C@@H](c2ccc(Cl)cc2)O1,-14,-10,-1,/,9,/,/,
CC(C)n1c(O)c(N=Nc2ccc(Cl)c(C(=O)O)c2)c2ccccc21,2,-3,-4,-3,38*,36*,9.0*,
O=C(Cc1cccc(NC(=O)C2CCN(C(=O)C3CC3)CC2)c1)Nc1cccc(C(=O)N2CCCCC2)c1,-26,-1,0,/,5,/,/,
CCc1ccc(NC(=S)N(Cc2cccc(Br)c2)CC2CCC(C(=O)O)CC2)cc1 (stereo not given),-11,3,-1,-1,42*,53*,18*,
COc1cccc(NC(=O)C2(C)CCN2Cc2ccc(SC)cc2)c1 (stereo not given),-11,1,0,/,-1,/,/,
Fc1cccc(Cc2c(-c3cccc(Cl)c3)nc3c(Cl)cc(C(F)(F)F)cn23)c1,-3,-3,0,/,5,/,/,
COc1ccc(-c2csc(Nc3ccc(S(=O)(=O)Nc4cc(C)on4)cc3)n2)cc1C,16,2,0,-6,93*,82*,43*,
O=C(COC(=O)c1ccc(O)cc1O)c1ccc2c(c1)OCO2,-37,-3,-1,-2,5,/,/,
COc1ccc(-c2cc(=O)c3cccc(CC(=O)O)c3o2)cc1,/,4,2,/,3,/,/,
O=C1CC(SC(=NCc2ccc3c(c2)OCO3)Nc2ccccc2)C(=O)N1c1ccccc1 (stereo not given),-8,1,-1,0,3,/,/,
COC(=O)c1c(N2C(=O)Nc3ccccc3N2O)sc2c1CCCC2,9,5,1,-2,40*,36*,8.4*,
Nc1c(C(=O)Nc2nccs2)sc2nc(-c3cccs3)cc(C(F)(F)F)c12,-19,7,1,2,11,/,/,
O=c1[nH]c(CCl)nc2cc(-c3ccc(F)cc3)sc12,-98,6,0,3,5,/,/,
CC1CCN(c2ccc(C(=O)O)cc2NS(=O)(=O)c2ccc(Br)cc2)CC1,30,-6,0,0,35*,37*,11*,
COc1ccc(C2=NN(c3nc4ccccc4s3)C(=O)/C2=C\N(C)C)cc1,-43,-2,-1,7,46*,38*,13*,
COc1ccc(N2C(=O)c3n[nH]c(C)c3C2c2ccc(F)cc2)cc1 (stereo not given),/,0,0,/,-2,/,/,
CCc1ccc(-c2n[nH]nc2C2=CC(=O)C[C@H](c3ccc(F)cc3)C2)cc1,-9,7,-2,/,37*,42*,11*,
Cn1c(=O)cc(SCC(=O)Nc2ccccn2)c2ccccc21,/,-5,0,-7,0,/,/,
SMILES,NR2E3 ag-1,NR1D1 modulator,PG9 binder,NR2E3 ag-2,rCAG binder-1,rCAG binder conf,DNA CAG counter,others
COC(=O)Cc1nnn2c1[C@H](C)[C@H](c1ccccc1Br)OC[C@@H]2c1ccccc1,/,2,0,/,2,/,/,
O=C1OC(/C=C/c2ccccc2)=NC/1=C\c1cccnc1,-17,-1,-3,3,2,/,/,
Cc1cc(N2C(=O)C(O)=C(C(=O)c3ccco3)C2c2cccc(Oc3ccccc3)c2)no1 (stereo not given),-45,-1,5,4,58*,59*,21*,
Cc1cccc(NC(=O)NNC(=O)c2cc3ccccc3cc2O)c1C,1,-5,-1,3,30,/,/,
CCOC(=O)C1(C)CCN1C(=O)c1ccc(C(=O)OC)cc1 (stereo not given),2,-7,-2,/,1,/,/,
Cn1c(N)c(C(=O)N/N=C/c2ccccc2)sc1=S,-7,-12,0,0,43*,21,7.8*,
COC(=O)[C@]12C[C@H](CC(=O)NCc3cccc4ccccc34)C(=O)N(Cc3ccc4c(c3)OCO4)C1=C[C@H](COCc1ccccc1)O[C@@H]2C,/,3,0,/,12,/,/,
Nc1c(Br)cc(Br)c2c1C(=O)c1c(cccc1S(=O)(=O)O)C2=O,0,-6,-2,/,43*,48*,13*,
Cc1ccc(NC(=O)c2ncn(CCCNCc3ccccn3)n2)cc1C,21,-3,-2,/,2,/,/,
COc1cccc(/C=C(/C#N)c2ccc(Cl)cc2)c1OCc1cccc(C(=O)O)c1,-17,-4,2,1,42*,69*,29*,
COc1cc(-c2cc(C(=O)Nc3cc(S(=O)(=O)N4CCOCC4)ccc3O)c3ccccc3n2)cc(OC)c1OC,18,3,0,/,72*,74*,35*,
CCN(C(=O)COC(=O)c1ccc(Sc2ncn[nH]2)c([N+](=O)[O-])c1)c1ccccc1C,/,-4,/,/,13,/,/,
CCOc1ccc(NS(=O)(=O)c2ccc(C(=O)NNC(=O)c3ccccc3O)cc2)cc1,12,3,0,7,35*,14,4,
